Experimental data from ChEMBL document CHEMBL4414574, “Structure-Based Discovery and Development of a Series of Potent and Selective Bromodomain and Extra-Terminal Protein Inhibitors” (J Med Chem, 2019).
Calls of active or inactive are those of the source. The rule behind the calls is not given here.

Tests used:
MV4-11 [1] = test: Induction of apoptosis in human MV4-11 cells assessed as increase in cleaved caspase-8 level after 24 hrs by Western blot analysis; type: functional, cell-based
Method in brief: (§1)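 MV4-11 cells exposed to test agent at the indicated doses for 24 h. Lysates immunoblotted for full-length and cleaved caspase-3, -7, -8 and -9, with GAPDH as the loading reference.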

MV4-11 [2] = test: Induction of apoptosis in human MV4-11 cells assessed as reduction in c-IAP2 level after 24 hrs by Western blot analysis; type: functional, cell-based
MV4-11 [3] = test: Induction of apoptosis in human MV4-11 cells after 24 hrs by Annexin V staining based assay; type: functional, cell-based
RKO = test: Induction of cell cycle arrest in human RKO cells assessed as increase in accumulation at G1 phase at 100 nM after 24 hrs by propidium iodide staining based flow cytometric analysis; type: functional
MV4-11 [4] = test: Antitumor activity against human MV4-11 cells xenografted in Balb/c nude mouse assessed as tumor growth inhibition at 100 mg/kg, po administered once daily and measured twice a week by caliper method relative to control; type: functional; settings: MV4-11, po, read-out: TGI
MV4-11 [5] = test: Induction of apoptosis in human MV4-11 cells assessed as reduction in XIAP level after 24 hrs by Western blot analysis; type: functional, cell-based
MV4-11 [6] = test: Induction of apoptosis in human MV4-11 cells assessed as reduction in c-IAP1 level after 24 hrs by Western blot analysis; type: functional, cell-based
Homo sapiens = species on record: Homo sapiens; test: Antiproliferative activity against human TY82 cells after 72 hrs by CCK8 or SRB assay; type: functional, cell-based
MV4-11 [7] = test: Induction of apoptosis in human MV4-11 cells assessed as increase in cleaved caspase-9 level after 24 hrs by Western blot analysis; type: functional, cell-based; method in brief: as §1
MM1.S [8] = test: Antiproliferative activity against human MM1S cells after 72 hrs by CCK8 or SRB assay; type: functional, cell-based
Method in brief: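 IC50 against MM.1S cell proliferation was taken as the mean of three independent experiments, each run in triplicate, reported with SEM.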

MV4-11 [9] = test: Antiproliferative activity against human MV4-11 cells after 72 hrs by CCK8 or SRB assay; type: functional, cell-based
MV4-11 [10] = test: Antitumor activity against human MV4-11 cells xenografted in Balb/c nude mouse assessed as tumor growth inhibition at 50 mg/kg, po administered once daily and measured twice a week by caliper method relative to control; type: functional; settings: MV4-11, po, read-out: TGI
[11] = Half life in mouse liver microsomes at 1 uM preincubated for 5 mins followed by NADPH addition and measured after 5 to 30 mins by LC/MS/MS analysis; type: ADME, Microsome; settings: mouse liver microsomes
Cytochrome P450 2D6 = Cytochrome P450 2D6 (Homo sapiens, UniProt P10635); test: Time-dependent inhibition of CYP2D6 in human liver microsomes at 10 uM using dextromethorphan as substrate preincubated up to 30 mins followed by NADPH generating system addition and measured after 10 mins; type: ADME
Method in brief: (§2)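 Human liver microsomes 0.2 mg/mL, 100 mM phosphate pH 7.4, 10 μM test compound, preincubated 0, 5, 10 and 30 min at 37 °C; then NADPH plus probe cocktail (5 μM midazolam, 50 μM testosterone, 5 μM dextromethorphan, 10 μM diclofenac, 50 μM phenacetin, 50 μM S-(+)-mephenytoin) added; 10 min reaction; kobs in units of 10^-4/min.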

CYP2C9 = CYP2C9 (Homo sapiens, UniProt P11712); test: Reversible inhibition of CYP2C9 in human liver microsomes at 10 uM using diclofenac as substrate preincubated for 5 mins followed by NADPH generating system addition and measured after 20 mins relative to control; type: ADME; settings: probe diclofenac
Method in brief: (§3)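 Human liver microsomes 0.2 mg/mL, 100 mM phosphate pH 7.4, 10 μM test compound, probe cocktail (10 μM midazolam, 100 μM testosterone, 10 μM dextromethorphan, 20 μM diclofenac, 100 μM phenacetin, 100 μM mephenytoin); organic solvent <1%; 5 min preincubation at 37 °C, started with NADPH-generating system, 20 min reaction; metabolite formation expressed relative to PBS control.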

[12] = Cmax in ICR mouse at 3 mg/kg, po administered via gavage measured after 0.25 to 24 hrs by UPLC/MS analysis; type: ADME, organism-based; design: dose 3 mg/kg, route oral; settings: in vivo
Method in brief: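 Male ICR mice dosed orally in 1% DMSO/0.5% HPMC vehicle; plasma or brain drug levels used to derive Tmax, Cmax, AUC0-t, AUC0-inf and T1/2.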

Cytochrome P450 1A2 = biological target: T1, Cytochrome P450 1A2 (Homo sapiens, UniProt P05177); test: Time-dependent inhibition of CYP1A2 in human liver microsomes at 10 uM using phenacetin as substrate preincubated up to 30 mins followed by NADPH generating system addition and measured after 10 mins; type: ADME; method in brief: as §2
T1 sequence (P05177 whole entry): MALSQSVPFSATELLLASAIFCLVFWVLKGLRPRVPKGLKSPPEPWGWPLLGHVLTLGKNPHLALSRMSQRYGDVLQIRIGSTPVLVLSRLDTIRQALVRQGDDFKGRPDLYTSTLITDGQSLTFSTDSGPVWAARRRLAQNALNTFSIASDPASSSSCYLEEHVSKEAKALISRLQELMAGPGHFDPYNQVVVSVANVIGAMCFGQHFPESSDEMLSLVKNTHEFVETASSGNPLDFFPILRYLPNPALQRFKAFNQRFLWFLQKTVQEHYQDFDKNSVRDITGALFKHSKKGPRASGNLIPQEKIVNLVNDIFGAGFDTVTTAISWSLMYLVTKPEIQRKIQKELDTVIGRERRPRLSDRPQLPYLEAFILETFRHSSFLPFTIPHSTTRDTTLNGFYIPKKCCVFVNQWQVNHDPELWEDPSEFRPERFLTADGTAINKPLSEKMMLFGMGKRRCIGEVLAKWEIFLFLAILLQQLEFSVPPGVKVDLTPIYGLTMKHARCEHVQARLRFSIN

CYP3A4 = CYP3A4 (Homo sapiens, UniProt P08684); test: Reversible inhibition of CYP3A4 in human liver microsomes at 10 uM using midazolam or testosterone as substrate preincubated for 5 mins followed by NADPH addition and measured after 20 mins relative to control; type: ADME; settings: probe midazolam or testosterone; method in brief: as §3
[13] = Solubility of the compound in water; type: physicochemical; settings: buffer
[14] = Intrinsic clearance in human liver microsomes at 1 uM preincubated for 5 mins followed by NADPH addition and measured after 5 to 30 mins by LC/MS/MS analysis; type: ADME, Microsome; settings: read-out: CLH
Method in brief: (§4)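 Liver microsomes (0.5 mg/mL) preincubated 5 min at 37 °C with 1 μM compound in 0.1 M phosphate buffer pH 7.4 containing 1 mM EDTA and 5 mM MgCl2; started with 1 mM NADPH; sampled at 0, 5, 10 and 30 min; quenched with cold acetonitrile; parent remaining quantified by LC/MS/MS.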

[15] = Intrinsic clearance in mouse liver microsomes at 1 uM preincubated for 5 mins followed by NADPH addition and measured after 5 to 30 mins by LC/MS/MS analysis; type: ADME, Microsome; settings: read-out: CLH; method in brief: as §4
[16] = biological target: Bromodomain-containing protein 2 (Homo sapiens) (UniProt P25440); test: Inhibition of BRD2 bromodomain 2 (unknown origin)
Method in brief: (§5)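 Bromodomain binding panel (32 bromodomains) screened at 1 μM; primary binding read-out reported as percent of control, lower values meaning stronger binding.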

[17] = biological target: T2, Bromodomain-containing protein 4 (Homo sapiens, UniProt O60885); test: Inhibition of BRD4 bromodomain 2 (unknown origin)
[18] = AUC (0 to t) in ICR mouse at 3 mg/kg, po administered via gavage measured after 0.25 to 24 hrs by UPLC/MS analysis; type: ADME, organism-based; design: time upper 24 hr, time lower 0.25 hr, dose 3 mg/kg, route oral; settings: in vivo
Method in brief: (§6)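 Male ICR mice were dosed orally in 1% DMSO/0.5% HPMC vehicle. Plasma (and brain, where stated) concentrations gave Tmax, Cmax, T1/2, AUC0-t and AUC0-inf.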

CYP2C19 = CYP2C19 (Homo sapiens, UniProt P33261); test: Reversible inhibition of CYP2C19 in human liver microsomes at 10 uM using mephenytoin as substrate preincubated for 5 mins followed by NADPH generating system addition and measured after 20 mins relative to control; type: ADME; settings: probe mephenytoin; method in brief: as §3
[19] = biological target: T2, Bromodomain-containing protein 4; test: Inhibition of BRD4 bromodomain 1 (unknown origin)
Method in brief: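 BRD4 BD1 (His6-tagged, E. coli BL21(DE3)-expressed, Ni-NTA purified) at 10 nM with 5 nM FITC-labelled (+)-JQ1 tracer; 50 mM HEPES pH 7.4, 150 mM NaCl, 0.5 mM CHAPS, DMSO 2‰ final; graded inhibitor; 4 h dark equilibration at room temperature; fluorescence anisotropy read (ex 485/em 530 nm). IC50 from two independent experiments in duplicate, mean ± SEM.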

[20] = Half life in ICR mouse at 3 mg/kg, po administered via gavage measured after 0.25 to 24 hrs by UPLC/MS analysis; type: ADME, organism-based; settings: in vivo
Method in brief: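 Male ICR mice dosed orally; vehicle 1% DMSO/0.5% HPMC. Plasma pharmacokinetic parameters, including T1/2, were determined after the single oral dose.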

[21] = AUC (0 to infinity) in ICR mouse at 3 mg/kg, po administered via gavage measured after 0.25 to 24 hrs by UPLC/MS analysis; type: ADME, organism-based; design: dose 3 mg/kg, time infinity, route oral; settings: in vivo; method in brief: as §6
Cytochrome P450 2C19 = Cytochrome P450 2C19 (Homo sapiens, UniProt P33261); test: Time-dependent inhibition of CYP2C19 in human liver microsomes at 10 uM using mephenytoin as substrate preincubated up to 30 mins followed by NADPH generating system addition and measured after 10 mins; type: ADME; method in brief: as §2
[22] = biological target: T2, Bromodomain-containing protein 4; test: Displacement of 5-FITC labelled (+)-JQ1 from His6-tagged human BRD4 bromodomain 1 expressed in Escherichia coli BL21(DE3) )-codon plus-RIL cells incubated for 4 hrs in dark condition by fluorescence anisotropy binding assay
[23] = Tmax in ICR mouse at 3 mg/kg, po administered via gavage measured after 0.25 to 24 hrs by UPLC/MS analysis; type: ADME, organism-based; settings: in vivo
Method in brief: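 Male ICR mice dosed orally (3, 10 or 100 mg/kg, per line) in 1% DMSO/0.5% HPMC vehicle; plasma drug levels measured.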

[24] = Half life in human liver microsomes at 1 uM preincubated for 5 mins followed by NADPH addition and measured after 5 to 30 mins by LC/MS/MS analysis; type: ADME, Microsome
[25] = Solubility of the compound at pH 2 to 7; type: physicochemical; settings: buffer
[26] = biological target: Histone acetyltransferase p300 (Homo sapiens) (UniProt Q09472); test: Inhibition of EP300 (unknown origin) at 1 uM; method in brief: as §5
Cytochrome P450 2C9 = Cytochrome P450 2C9 (Homo sapiens, UniProt P11712); test: Time-dependent inhibition of CYP2C9 in human liver microsomes at 10 uM using diclofenac as substrate preincubated up to 30 mins followed by NADPH generating system addition and measured after 10 mins; type: ADME; method in brief: as §2
MM1.S [27] = test: Antitumor activity against human MM1S cells xenografted in SCID mouse assessed as tumor growth at 20 mg/kg, po administered daily relative to control; type: functional
Cytochrome P450 3A4 = Cytochrome P450 3A4 (Homo sapiens, UniProt P08684); test: Time-dependent inhibition of CYP3A4 in human liver microsomes at 10 uM using midazolam or testosterone as substrate preincubated up to 30 mins followed by NADPH generating system addition and measured after 10 mins; type: ADME; method in brief: as §2
[28] = biological target: Bromodomain-containing protein 2 (Homo sapiens) (UniProt P25440); test: Inhibition of BRD2 bromodomain 1 (unknown origin)

Chain of Bromodomain-containing protein 2 (Homo sapiens) (P25440 whole entry, looked up): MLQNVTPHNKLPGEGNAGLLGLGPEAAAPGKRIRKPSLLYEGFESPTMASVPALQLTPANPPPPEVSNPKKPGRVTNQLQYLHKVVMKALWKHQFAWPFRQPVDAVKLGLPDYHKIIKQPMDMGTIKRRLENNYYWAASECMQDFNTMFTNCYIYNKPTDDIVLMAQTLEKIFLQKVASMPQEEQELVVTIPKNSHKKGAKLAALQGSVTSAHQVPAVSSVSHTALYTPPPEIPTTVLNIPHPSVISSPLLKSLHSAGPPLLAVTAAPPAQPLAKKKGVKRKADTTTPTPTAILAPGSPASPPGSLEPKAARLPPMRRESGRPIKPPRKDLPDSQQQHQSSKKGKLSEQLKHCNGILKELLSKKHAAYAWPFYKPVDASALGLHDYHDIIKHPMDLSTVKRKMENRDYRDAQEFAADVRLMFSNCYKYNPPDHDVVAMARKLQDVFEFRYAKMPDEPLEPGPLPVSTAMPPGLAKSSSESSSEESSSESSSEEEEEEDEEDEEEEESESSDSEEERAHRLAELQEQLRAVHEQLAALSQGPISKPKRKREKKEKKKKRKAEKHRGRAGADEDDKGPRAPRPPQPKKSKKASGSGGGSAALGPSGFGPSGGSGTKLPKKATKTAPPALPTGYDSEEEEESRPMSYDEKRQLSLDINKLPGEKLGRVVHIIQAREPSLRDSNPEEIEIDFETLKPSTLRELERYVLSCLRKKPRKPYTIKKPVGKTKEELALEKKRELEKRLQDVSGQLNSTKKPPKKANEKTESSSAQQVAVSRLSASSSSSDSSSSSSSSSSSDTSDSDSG
Chain of Cytochrome P450 2C19 (P33261 whole entry): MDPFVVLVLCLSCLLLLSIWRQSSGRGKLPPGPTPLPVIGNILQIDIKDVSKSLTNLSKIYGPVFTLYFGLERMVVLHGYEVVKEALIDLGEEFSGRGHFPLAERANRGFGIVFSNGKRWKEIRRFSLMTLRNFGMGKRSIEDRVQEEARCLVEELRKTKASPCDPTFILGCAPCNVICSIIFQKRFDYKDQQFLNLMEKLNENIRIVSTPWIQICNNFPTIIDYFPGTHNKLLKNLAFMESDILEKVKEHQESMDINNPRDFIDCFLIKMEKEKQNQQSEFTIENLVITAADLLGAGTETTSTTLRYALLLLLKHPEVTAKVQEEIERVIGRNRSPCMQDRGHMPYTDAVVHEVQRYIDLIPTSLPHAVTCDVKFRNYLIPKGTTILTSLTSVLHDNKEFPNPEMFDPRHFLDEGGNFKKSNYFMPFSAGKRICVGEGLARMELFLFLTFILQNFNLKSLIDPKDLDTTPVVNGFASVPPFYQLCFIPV
Chain of CYP2C19 (P33261 whole entry): as above
Chain of CYP3A4 (P08684 whole entry): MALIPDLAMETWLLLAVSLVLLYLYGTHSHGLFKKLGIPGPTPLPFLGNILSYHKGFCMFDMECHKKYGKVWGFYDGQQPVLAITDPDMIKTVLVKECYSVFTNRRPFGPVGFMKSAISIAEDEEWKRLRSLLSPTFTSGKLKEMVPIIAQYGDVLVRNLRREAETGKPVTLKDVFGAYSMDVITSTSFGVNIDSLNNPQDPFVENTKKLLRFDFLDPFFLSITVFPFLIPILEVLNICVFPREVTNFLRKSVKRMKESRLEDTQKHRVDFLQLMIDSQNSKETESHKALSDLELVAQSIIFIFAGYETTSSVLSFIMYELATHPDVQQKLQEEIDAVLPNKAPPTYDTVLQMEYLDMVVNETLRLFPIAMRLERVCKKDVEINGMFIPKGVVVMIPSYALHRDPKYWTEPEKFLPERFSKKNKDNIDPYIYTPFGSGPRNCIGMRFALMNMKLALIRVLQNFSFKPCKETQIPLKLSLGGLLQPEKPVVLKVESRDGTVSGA
Chain of Cytochrome P450 3A4 (P08684 whole entry): as above
Chain of Cytochrome P450 2C9 (P11712 whole entry): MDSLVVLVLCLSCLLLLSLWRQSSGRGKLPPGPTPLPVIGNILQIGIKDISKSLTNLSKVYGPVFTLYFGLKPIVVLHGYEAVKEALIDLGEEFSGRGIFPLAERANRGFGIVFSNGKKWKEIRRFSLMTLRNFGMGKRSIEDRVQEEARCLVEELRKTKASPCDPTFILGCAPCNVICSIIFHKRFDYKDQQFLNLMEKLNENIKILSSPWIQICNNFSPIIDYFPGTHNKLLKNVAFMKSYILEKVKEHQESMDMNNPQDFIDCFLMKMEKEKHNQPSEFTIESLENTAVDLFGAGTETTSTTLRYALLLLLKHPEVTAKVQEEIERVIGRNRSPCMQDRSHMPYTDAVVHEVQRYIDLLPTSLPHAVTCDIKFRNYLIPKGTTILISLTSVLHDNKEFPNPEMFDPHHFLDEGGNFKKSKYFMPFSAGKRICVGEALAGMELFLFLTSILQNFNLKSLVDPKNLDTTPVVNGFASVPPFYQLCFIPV
Chain of CYP2C9 (P11712 whole entry): as above
Chain of Cytochrome P450 2D6 (P10635 whole entry): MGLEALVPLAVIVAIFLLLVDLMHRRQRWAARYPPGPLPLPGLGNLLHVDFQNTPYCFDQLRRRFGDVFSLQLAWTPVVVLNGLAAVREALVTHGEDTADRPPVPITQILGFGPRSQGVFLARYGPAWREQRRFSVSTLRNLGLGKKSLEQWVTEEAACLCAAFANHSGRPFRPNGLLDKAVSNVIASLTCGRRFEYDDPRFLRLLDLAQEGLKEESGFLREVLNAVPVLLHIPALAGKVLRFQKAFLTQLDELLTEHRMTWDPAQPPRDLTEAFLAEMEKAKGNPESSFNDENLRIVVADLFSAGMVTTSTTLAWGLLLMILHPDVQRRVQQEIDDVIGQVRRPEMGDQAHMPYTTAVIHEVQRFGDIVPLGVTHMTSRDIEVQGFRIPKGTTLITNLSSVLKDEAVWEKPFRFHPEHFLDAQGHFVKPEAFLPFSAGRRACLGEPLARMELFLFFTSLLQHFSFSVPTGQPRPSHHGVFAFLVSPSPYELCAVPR

Compound: Cc1sc2c(c1C)C(c1ccc(Cl)cc1)=N[C@@H](CC(=O)Nc1ccc(O)cc1)c1nnc(C)n1-2 [BIRABRESIB]
- Activity (MV4-11 [1]): Dose-dependent effect
- Activity (MV4-11 [2]): Dose-dependent effect
- Activity (MV4-11 [3]): Active
- Activity (RKO): Active
- inhibition in vivo at 100 mg/kg (MV4-11 [4]): 87.5%
- Activity (MV4-11 [5]): Dose-dependent effect
- Activity (MV4-11 [6]): Dose-dependent effect
- Activity (Homo sapiens): Active
- Activity (MV4-11 [7]): Dose-dependent effect
- IC50 (MM1.S [8]): 6.3 nM
- Activity (MV4-11 [9]): Active
- inhibition in vivo at 50 mg/kg (MV4-11 [10]): 71.5%

Compound: Cc1ccc(-n2c(C)nnc2-c2ccc3c(c2)N(C2CC2)C(C)C(=O)N3C)cc1 (centres undefined)
- half-life at 1 µM [11]: 3 min
- TDI (Cytochrome P450 2D6): Not Active
- inhibition at 20 min, 10 µM (CYP2C9): 10%
- Cmax [12]: 265 ng/mL
- TDI (Cytochrome P450 1A2): Not Active
- inhibition at 20 min, 10 µM (CYP3A4): 3%
- solubility [13]: Insoluble
- microsomal CLint at 1 µM [14]: 44 µL/min/mg
- microsomal CLint at 1 µM [15]: 460 µL/min/mg
- inhibition [16]: Active
- inhibition [17]: Active
- AUC(0-t) [18]: 243 ng·h/mL
- inhibition at 20 min, 10 µM (CYP2C19): 41%
- inhibition [19]: Active
- half-life [20]: 42 min
- AUC(0-inf) [21]: 244 ng·h/mL
- TDI (Cytochrome P450 2C19): Not Active
- IC50 [22]: 5.7 nM
- Tmax [23]: 18 min
- half-life at 1 µM [24]: 31.5 min
- solubility [25]: Insoluble
- inhibition [26]: inactive
- TDI (Cytochrome P450 2C9): Not Active
- T/C (MM1.S [27]): 67.4%
- IC50 (MM1.S [8]): 3.3 nM
- TDI (Cytochrome P450 3A4): Not Active
- inhibition activity call (active/inactive) [28]: Active
